Test results reported in ChEMBL document CHEMBL1138485, “Discovery of inducible nitric oxide synthase (iNOS) inhibitor development candidate KD7332, part 1: Identification of a novel, potent, and selective series of quinolinone iNOS dimerization inhibitors that are orally active in rodent pain models” (J Med Chem, 2009).

Key:
[1] = target: Nitric oxide synthase, inducible (Homo sapiens, UniProt P35228); test: Inhibition of human iNOS expressed in HEK293 cells assessed as NO production by transient transfection assay; assay type: cell-based
In short: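 HEK293 cells grown to ~70% confluence in DMEM/10% FBS with pen/strep. Cells transiently transfected with 10 µg human or murine iNOS plasmid (Fugene 6), 4 h at 37 °C, 10% CO2. Trypsinized, plated at 5 × 10⁵ cells/mL and dosed at once; 1400W 100 µM final as positive control. After 18 h, NO read as DAN fluorescence (10 µg/mL, 20 min RT, then NaOH). EC50 from 3 runs, 10-point curves, n = 8/point.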

[2] = system: Mus musculus; test: Reduction of plasma nitrate level in LPS-challenged BALB/c mouse at 30 mg/kg, po; assay type: functional; design: scale not given: the % may be the effect or the level left
In short: (§1)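 Male Balb/c mice were dosed by oral gavage (90% PEG/5% Tween 80/5% PVP + 90% CMC (0.5% w/v)) at t = 0 h, 30 mg/kg for single-dose lines. LPS 10 mg/kg ip in 0.9% NaCl followed immediately. At 6 h, EDTA plasma was taken for nitrate and drug levels. Nitrate reduction is relative to vehicle; ED50 came from full oral dose-response.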

[3] = target: Cytochrome P450 3A4 (Homo sapiens, UniProt P08684); test: Inhibition of CYP3A4; assay type: ADME
[4] = target: T1, Cytochrome P450 1A2 (Homo sapiens, UniProt P05177); test: Inhibition of CYP1A2; assay type: ADME
T1 sequence (P05177 whole entry): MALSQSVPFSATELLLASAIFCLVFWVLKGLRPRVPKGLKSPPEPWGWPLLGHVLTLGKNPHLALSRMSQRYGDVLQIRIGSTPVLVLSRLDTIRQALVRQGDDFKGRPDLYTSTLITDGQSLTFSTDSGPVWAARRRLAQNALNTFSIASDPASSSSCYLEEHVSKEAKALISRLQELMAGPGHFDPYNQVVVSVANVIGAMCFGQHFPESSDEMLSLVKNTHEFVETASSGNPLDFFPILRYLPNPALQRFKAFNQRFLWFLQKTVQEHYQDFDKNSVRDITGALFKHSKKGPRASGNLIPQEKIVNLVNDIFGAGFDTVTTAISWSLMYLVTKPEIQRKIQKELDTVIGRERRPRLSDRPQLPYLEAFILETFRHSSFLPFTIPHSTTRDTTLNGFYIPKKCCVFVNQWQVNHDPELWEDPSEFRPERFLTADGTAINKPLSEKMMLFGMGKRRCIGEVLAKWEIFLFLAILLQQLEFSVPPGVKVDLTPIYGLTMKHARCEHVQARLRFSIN

[5] = target: T2, Nitric oxide synthase 3 (Homo sapiens, UniProt P29474); test: Inhibition of human eNOS expressed in HEK293 cells assessed as NO production by transient transfection assay; assay type: cell-based
T2 sequence (P29474 whole entry): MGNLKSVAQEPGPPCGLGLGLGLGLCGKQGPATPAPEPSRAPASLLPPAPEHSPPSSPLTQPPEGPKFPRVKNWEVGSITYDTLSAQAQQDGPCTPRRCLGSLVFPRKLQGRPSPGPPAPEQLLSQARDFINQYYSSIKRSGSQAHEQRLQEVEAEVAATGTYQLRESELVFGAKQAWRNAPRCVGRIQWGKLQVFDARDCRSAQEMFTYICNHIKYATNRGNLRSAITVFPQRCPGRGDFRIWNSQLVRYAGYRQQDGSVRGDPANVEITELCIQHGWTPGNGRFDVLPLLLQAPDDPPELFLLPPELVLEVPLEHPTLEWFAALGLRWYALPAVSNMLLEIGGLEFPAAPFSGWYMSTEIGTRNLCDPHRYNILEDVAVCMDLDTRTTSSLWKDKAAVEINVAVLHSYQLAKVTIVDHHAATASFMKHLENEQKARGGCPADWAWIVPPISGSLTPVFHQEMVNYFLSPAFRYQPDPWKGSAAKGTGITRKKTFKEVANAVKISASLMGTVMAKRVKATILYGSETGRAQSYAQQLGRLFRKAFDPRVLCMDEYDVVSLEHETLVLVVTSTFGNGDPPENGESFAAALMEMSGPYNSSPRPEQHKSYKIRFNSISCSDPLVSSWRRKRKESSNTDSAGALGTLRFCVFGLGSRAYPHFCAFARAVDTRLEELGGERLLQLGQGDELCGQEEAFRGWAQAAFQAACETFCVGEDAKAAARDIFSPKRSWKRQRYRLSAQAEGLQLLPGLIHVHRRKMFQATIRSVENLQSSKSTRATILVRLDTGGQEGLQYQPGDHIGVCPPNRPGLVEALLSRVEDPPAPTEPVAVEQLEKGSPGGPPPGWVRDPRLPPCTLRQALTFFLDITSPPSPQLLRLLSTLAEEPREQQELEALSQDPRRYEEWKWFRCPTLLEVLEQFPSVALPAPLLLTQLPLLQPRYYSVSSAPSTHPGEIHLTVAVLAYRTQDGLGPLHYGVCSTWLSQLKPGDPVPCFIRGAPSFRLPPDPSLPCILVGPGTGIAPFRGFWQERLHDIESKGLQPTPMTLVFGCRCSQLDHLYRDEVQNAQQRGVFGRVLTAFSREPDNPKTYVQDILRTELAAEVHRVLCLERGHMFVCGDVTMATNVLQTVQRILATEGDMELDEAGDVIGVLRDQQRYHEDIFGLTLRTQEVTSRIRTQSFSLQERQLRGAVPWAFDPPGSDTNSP
In short: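 HEK293 cells grown to ~70% confluence in DMEM/10% FBS with pen/strep, transfected with 15 µg human eNOS plasmid plus Fugene 6 (3:1 µL:µg), 4 h at 37 °C, 10% CO2. Cells replated at 5 × 10⁵/mL, compound added at once, 24 h incubation, then A23187 (83 nM final). After 18 h, NO read by DAN fluorescence.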

[6] = Drug level in LPS-challenged BALB/c mouse plasma at 30 mg/kg, po after 6 hrs; assay type: ADME, organism-based; design: dose 30 mg/kg, route oral; in short: as §1
[7] = target: Cytochrome P450 2D6 (Homo sapiens, UniProt P10635); test: Inhibition of CYP2D6; assay type: ADME
[8] = target: Cytochrome P450 2C19 (Homo sapiens, UniProt P33261); test: Inhibition of CYP2C19; assay type: ADME
Sequence of Cytochrome P450 2C19 (P33261 whole entry): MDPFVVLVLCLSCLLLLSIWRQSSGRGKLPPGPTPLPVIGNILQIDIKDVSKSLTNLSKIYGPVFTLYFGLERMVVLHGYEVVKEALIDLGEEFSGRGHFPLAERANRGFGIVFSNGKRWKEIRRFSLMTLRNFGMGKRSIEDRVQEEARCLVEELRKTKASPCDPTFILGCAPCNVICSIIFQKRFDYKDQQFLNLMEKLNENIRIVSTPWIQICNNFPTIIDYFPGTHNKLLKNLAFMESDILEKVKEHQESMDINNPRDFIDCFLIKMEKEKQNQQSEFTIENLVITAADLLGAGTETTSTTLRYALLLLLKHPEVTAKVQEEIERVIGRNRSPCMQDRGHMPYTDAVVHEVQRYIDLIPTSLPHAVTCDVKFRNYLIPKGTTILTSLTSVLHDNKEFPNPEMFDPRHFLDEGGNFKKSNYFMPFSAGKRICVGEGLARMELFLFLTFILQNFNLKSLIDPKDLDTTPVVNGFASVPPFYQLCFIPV

Sequence of Nitric oxide synthase, inducible (P35228 whole entry): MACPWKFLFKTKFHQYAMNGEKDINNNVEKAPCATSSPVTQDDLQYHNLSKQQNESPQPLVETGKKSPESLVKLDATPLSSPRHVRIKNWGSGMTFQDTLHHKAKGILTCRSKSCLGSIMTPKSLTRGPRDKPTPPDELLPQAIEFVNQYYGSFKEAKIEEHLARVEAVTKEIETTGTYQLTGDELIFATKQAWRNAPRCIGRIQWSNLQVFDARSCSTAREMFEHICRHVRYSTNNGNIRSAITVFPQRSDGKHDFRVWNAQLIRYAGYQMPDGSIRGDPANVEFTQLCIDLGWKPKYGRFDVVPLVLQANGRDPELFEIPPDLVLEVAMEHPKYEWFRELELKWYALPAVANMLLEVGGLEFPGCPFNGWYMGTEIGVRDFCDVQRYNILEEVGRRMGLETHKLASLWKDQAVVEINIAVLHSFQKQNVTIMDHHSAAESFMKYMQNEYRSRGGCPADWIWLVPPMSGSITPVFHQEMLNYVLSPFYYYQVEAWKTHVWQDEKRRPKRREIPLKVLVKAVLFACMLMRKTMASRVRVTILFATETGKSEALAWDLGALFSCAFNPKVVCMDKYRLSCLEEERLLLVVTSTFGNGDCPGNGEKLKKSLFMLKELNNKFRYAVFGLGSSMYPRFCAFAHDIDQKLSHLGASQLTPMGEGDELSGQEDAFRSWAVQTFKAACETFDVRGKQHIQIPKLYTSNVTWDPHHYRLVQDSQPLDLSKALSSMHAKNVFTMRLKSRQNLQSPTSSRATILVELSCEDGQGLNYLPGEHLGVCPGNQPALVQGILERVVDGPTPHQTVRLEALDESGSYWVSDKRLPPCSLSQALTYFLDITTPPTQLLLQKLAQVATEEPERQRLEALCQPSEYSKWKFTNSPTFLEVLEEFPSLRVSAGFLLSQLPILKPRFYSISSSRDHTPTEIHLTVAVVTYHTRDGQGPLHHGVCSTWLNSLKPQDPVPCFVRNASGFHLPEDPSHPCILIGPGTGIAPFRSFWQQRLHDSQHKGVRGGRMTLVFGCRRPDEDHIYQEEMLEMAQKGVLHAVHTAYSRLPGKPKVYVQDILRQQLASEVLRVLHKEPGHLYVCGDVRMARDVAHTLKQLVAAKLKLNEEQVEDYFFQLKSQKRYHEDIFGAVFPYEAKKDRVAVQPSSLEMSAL
Sequence of Cytochrome P450 3A4 (P08684 whole entry): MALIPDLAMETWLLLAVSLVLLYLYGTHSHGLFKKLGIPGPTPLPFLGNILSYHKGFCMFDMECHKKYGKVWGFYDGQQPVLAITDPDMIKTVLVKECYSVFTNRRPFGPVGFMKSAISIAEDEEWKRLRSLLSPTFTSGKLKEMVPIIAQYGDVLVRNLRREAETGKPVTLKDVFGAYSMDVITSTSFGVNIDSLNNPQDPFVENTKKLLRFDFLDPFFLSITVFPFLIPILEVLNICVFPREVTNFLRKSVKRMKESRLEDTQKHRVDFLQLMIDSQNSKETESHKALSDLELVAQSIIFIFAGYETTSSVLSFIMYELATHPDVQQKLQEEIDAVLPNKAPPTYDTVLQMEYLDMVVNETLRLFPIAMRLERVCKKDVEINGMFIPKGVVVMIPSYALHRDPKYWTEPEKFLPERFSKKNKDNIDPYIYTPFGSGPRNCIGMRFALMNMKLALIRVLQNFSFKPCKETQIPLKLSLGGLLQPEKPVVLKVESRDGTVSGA
Sequence of Cytochrome P450 2D6 (P10635 whole entry): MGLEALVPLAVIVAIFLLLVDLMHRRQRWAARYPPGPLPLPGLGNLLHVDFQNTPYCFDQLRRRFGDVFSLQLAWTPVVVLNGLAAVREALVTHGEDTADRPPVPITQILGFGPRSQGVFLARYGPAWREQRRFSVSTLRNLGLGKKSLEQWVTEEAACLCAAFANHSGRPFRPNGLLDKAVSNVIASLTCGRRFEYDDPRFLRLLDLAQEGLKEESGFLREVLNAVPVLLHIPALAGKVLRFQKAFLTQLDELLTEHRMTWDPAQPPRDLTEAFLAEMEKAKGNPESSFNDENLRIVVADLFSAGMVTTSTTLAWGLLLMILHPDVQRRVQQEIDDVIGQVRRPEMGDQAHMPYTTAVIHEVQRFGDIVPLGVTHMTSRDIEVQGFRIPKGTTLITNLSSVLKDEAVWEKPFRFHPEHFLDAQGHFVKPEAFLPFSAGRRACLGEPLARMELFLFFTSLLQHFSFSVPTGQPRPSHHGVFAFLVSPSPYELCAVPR

Row | SMILES | EC50 [1] [µM] | Activity [2] [%] | EC50 [3] [µM] | EC50 [4] [µM] | EC50 [5] [µM] | concentration at 6 h [6] [ng/mL] | EC50 [7] [µM] | EC50 [8] [µM]
1 | Cc1ncsc1C(=O)N(Cc1cc(=O)[nH]c2c(F)cccc12)c1cccc(Cl)c1 | 0.011 | 90 | 7 | > 100 | 26 | 77 | > 100 | 13
2 | Cc1ncsc1C(=O)N(Cc1c[n+]([O-])cc2c(F)c(F)ccc12)c1cccc(Cl)c1 | 0.019 | 10 | 1.8 | > 100 | 34 | 20 | > 100 | 93
3 | CC(C)C(=O)N(Cc1cc(=O)[nH]c2c(F)cccc12)c1cccc(Cl)c1 | 0.16 | 6 | 7.6 | > 100 | > 100 | 21 | > 100 | 42
4 | CC1=C(C(=O)N(Cc2cc(=O)[nH]c3c(F)c(F)ccc23)c2cccc(Cl)c2)CNCC1 | 0.011 | 95 | 3.4 | > 100 | 2.5 | 63 | > 100 | 30
5 | Cn1cncc1C(=O)N(Cc1cc(=O)[nH]c2c(F)c(F)ccc12)c1cccc(Cl)c1 | 0.003 | 95 | 1.4 | 95 | 0.42 | 18 | 21 | 11
6 | Cc1ncsc1C(=O)N(Cc1cc(=O)[nH]c2c(F)c(F)ccc12)c1cccc(Cl)c1 | 0.002 | 62 | 4.9 | 52 | 3 | 8 | > 100 | 19
